For the first test, the target named is Steroid 5-alpha-reductase (Rattus norvegicus) (UniProt P24008+P31214). Description: (§1) Inhibitory activity against Steroid 5-alpha-reductase in prostates from male rats. The settings on record: Prostate gland; concentration not given here. Further details: concentration or dose not given beside the values. The class given is tissue-based. The method, boiled down:
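Ventral prostate from male Wistar rats (200–300 g), homogenized in ice-cold 0.32 M sucrose, 1 mM DTT, 20 mM sodium phosphate pH 6.5. Particulate pellet spun at 140000g, stored at –80 °C, used at 1 mg protein. Reaction run in 40 mM phosphate pH 6.5 with 1 mM DTT, 150 µM NADPH and 3 µM [14C]testosterone. Compounds added in ethanol. Incubated 37 °C, 20 min, extracted with ethyl acetate. [14C]T and DHT measured by TLC radioscan. IC50 given as mean ± SE of three experiments.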
`C/C(=C\C(=O)Nc1ccccc1OCCCC(=O)O)c1ccc2c(ccn2C2CCCCC2)c1`: the inhibition worked out at 48%. The same measure, in the same setting: the figure for `C/C(=C\C(=O)Nc1ccccc1OCCCC(=O)O)c1ccc2c(ccn2C2c3ccccc3CCc3ccccc32)c1` is 31%. The same measure, in the same setting: in the case of `CCCC(CCC)n1ccc2cc(/C(C)=C/C(=O)Nc3cccc(OCCCC(=O)O)c3)ccc21` it was 19%; in that of `C/C(=C\C(=O)Nc1cc(C)ccc1OCCCC(=O)O)c1ccc2c(ccn2C(c2ccccc2)c2ccccc2)c1`, 45%; in that of `CCCC(CCC)n1ccc2cc(/C(C)=C/C(=O)Nc3ccc(OCCCC(=O)O)cc3)ccc21`, 28%. On the same count and under the same terms, the figure for `C/C(=C\C(=O)Nc1cc(Cl)ccc1OCCCC(=O)O)c1ccc2c(ccn2C(c2ccccc2)c2ccccc2)c1` is 38%; for `C/C(=C\C(=O)Nc1ccccc1OCCCC(=O)O)c1ccc2c(ccn2C(C)c2ccc3ccccc3c2)c1` (stereo unspecified) it is 26%; for `C/C(=C\C(=O)N(C)c1ccccc1OCCCC(=O)O)c1ccc2c(ccn2C(C)c2ccccc2)c1` (stereo unspecified) it is 8%. `C/C(=C\C(=O)Nc1cc(F)ccc1OCCCC(=O)O)c1ccc2c(ccn2C(c2ccccc2)c2ccccc2)c1` yielded an inhibition of 52%.

The next test concerns the target T1, Steroid 5-alpha-reductase (Rattus norvegicus, UniProt P24008+P31214).
T1 sequence (P24008 whole entry): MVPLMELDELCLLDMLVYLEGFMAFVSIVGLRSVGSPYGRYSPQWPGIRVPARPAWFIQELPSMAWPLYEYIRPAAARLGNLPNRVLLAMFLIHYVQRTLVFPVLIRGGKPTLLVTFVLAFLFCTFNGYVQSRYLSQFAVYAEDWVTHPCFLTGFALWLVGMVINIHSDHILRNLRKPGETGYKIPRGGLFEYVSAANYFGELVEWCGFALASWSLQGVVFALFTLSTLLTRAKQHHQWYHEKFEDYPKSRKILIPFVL
T1 sequence (P31214 whole entry): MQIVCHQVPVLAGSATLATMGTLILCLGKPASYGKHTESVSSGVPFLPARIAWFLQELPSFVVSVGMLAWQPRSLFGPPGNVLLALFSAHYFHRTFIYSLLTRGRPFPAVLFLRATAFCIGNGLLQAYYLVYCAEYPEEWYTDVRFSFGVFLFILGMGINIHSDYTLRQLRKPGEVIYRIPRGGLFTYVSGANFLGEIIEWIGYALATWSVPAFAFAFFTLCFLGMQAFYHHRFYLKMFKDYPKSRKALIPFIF
Described as §1. Format: tissue-based, Prostate gland.
Conditions: not given
The procedure, abridged: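 Ventral prostate from male Wistar rats (200–300 g), homogenized in ice-cold 0.32 M sucrose, 1 mM DTT, 20 mM sodium phosphate pH 6.5. Particulate pellet spun at 140000g, stored at –80 °C, used at 1 mg protein. Compounds added in ethanol. Incubated 37 °C, 20 min, extracted with ethyl acetate. [14C]T and DHT measured by TLC radioscan. IC50 given as mean ± SE of three experiments.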
As to `C/C(=C\C(=O)Nc1ccccc1OCCCC(=O)O)c1ccc2c(ccn2C(c2ccccc2)c2ccccn2)c1` (stereo unspecified), the concentration for half-maximal inhibition (IC50) stood at 37 nM. The same measure, in the same setting: in the case of `CCCn1ccc2cc(/C(C)=C/C(=O)Nc3ccccc3OCCCC(=O)O)ccc21` it was 190 nM. Still for that read-out and setting: the figure for `CCCC(CC)n1ccc2cc(/C(C)=C/C(=O)Nc3ccccc3OCCCC(=O)O)ccc21` (stereo unspecified) is 9.3 nM; for `C/C(=C\C(=O)Nc1ccccc1OCCCC(=O)O)c1ccc2c(ccn2C(c2ccccc2)c2ccncc2)c1` (stereo unspecified) it is 26 nM. The same measure, in the same setting: in the case of `C/C(=C\C(=O)Nc1ccccc1OCCCC(=O)O)c1ccc2c(ccn2C(c2ccccc2)c2ccccc2)c1` it was 5.6 nM; in that of `C/C(=C\C(=O)Nc1cccc(F)c1OCCCC(=O)O)c1ccc2c(ccn2C(c2ccccc2)c2ccccc2)c1`, 15 nM; in that of `CCCCCC(CCCCC)n1ccc2cc(/C(C)=C/C(=O)Nc3ccccc3OCCCC(=O)O)ccc21`, 25 nM. The compound `C/C(=C\C(=O)Nc1ccc(F)cc1OCCCC(=O)O)c1ccc2c(ccn2C(c2ccccc2)c2ccccc2)c1` had an IC50 of 3.6 nM. `C/C(=C\C(=O)Nc1ccccc1SCCCC(=O)O)c1ccc2c(ccn2C(c2ccccc2)c2ccccc2)c1` had an IC50 of 39 nM. `CCCCc1ccc(Cn2ccc3cc(/C(C)=C/C(=O)Nc4ccccc4OCCCC(=O)O)ccc32)cc1` showed an IC50 of 100 nM. The same measure, in the same setting: in the case of `CCC(C)n1ccc2cc(/C(C)=C/C(=O)Nc3ccccc3OCCCC(=O)O)ccc21` (stereo unspecified) it was 67 nM; in that of `C/C(=C\C(=O)Nc1ccccc1OCCCC(=O)O)c1ccc2c(ccn2C(c2ccc(C)cc2)c2ccc(C)cc2)c1`, 8.8 nM; in that of `CCCCC(C)n1ccc2cc(/C(C)=C/C(=O)Nc3ccccc3OCCCC(=O)O)ccc21` (stereo unspecified), 6 nM. Regarding `C/C(=C\C(=O)Nc1ccc(C)cc1OCCCC(=O)O)c1ccc2c(ccn2C(c2ccccc2)c2ccccc2)c1`, the concentration for half-maximal inhibition (IC50) is recorded as 14 nM. On the same count and under the same terms, in the case of `C/C(=C\C(=O)Nc1ccccc1OCCCC(=O)O)c1ccc2c(ccn2C(CC(C)C)c2ccccc2)c1` (stereo unspecified) it was 6.3 nM. On the same count and under the same terms, the figure for `CCCCC(c1ccccc1)n1ccc2cc(/C(C)=C/C(=O)Nc3ccccc3OCCCC(=O)O)ccc21` (stereo unspecified) is 9.8 nM. Same read-out and setting: in the case of `C/C(=C\C(=O)Nc1ccccc1OCCCC(=O)O)c1ccc2c(ccn2Cc2cccc(C)c2)c1` it was 250 nM; in that of `CCCCn1ccc2cc(/C(C)=C/C(=O)Nc3ccccc3OCCCC(=O)O)ccc21`, 43 nM.

Consider `C/C(=C\C(=O)Nc1ccccc1OCCCC(=O)O)c1ccc2c(ccn2C(c2ccc(Cl)cc2)c2ccc(Cl)cc2)c1`, for which the IC50 is listed as 25 nM. Still for that read-out and setting: in the case of `C/C(=C\C(=O)Nc1ccccc1OCCCC(=O)O)c1ccc2c(ccn2C(C)c2ccccc2)c1` (stereo unspecified) it was 19 nM. Turning to `CCCCCCn1ccc2cc(/C(C)=C/C(=O)Nc3ccccc3OCCCC(=O)O)ccc21`, the IC50 is 77 nM. Still for that read-out and setting: in the case of `C/C(=C\C(=O)Nc1ccccc1OCCCC(=O)O)c1ccc2c(ccn2Cc2ccc(C(C)(C)C)cc2)c1` it was 170 nM; in that of `CCC(c1ccccc1)n1ccc2cc(/C(C)=C/C(=O)Nc3ccccc3OCCCC(=O)O)ccc21` (stereo unspecified), 19 nM. The same measure, in the same setting: in the case of `COc1ccc(Cn2ccc3cc(/C(C)=C/C(=O)Nc4ccccc4OCCCC(=O)O)ccc32)cc1` it was 480 nM; in that of `CCCCCn1ccc2cc(/C(C)=C/C(=O)Nc3ccccc3OCCCC(=O)O)ccc21`, 23 nM. Consider `CCCCC(CCCC)n1ccc2cc(/C(C)=C/C(=O)Nc3ccccc3OCCCC(=O)O)ccc21`, for which the IC50 is on record as 21 nM. On the same count and under the same terms, in the case of `CCCC(C)n1ccc2cc(/C(C)=C/C(=O)Nc3ccccc3OCCCC(=O)O)ccc21` (stereo unspecified) it was 7.8 nM. Still for that read-out and setting: the figure for `CCCCCC(c1ccccc1)n1ccc2cc(/C(C)=C/C(=O)Nc3ccccc3OCCCC(=O)O)ccc21` (stereo unspecified) is 25 nM; for `COc1ccc(C(c2ccc(OC)cc2)n2ccc3cc(/C(C)=C/C(=O)Nc4ccccc4OCCCC(=O)O)ccc32)cc1` it is 9.8 nM.

`C/C(=C\C(=O)Nc1ccccc1OCCCC(=O)O)c1ccc2c(ccn2CC(C)(C)C)c1.Cc1ccccc1` displayed an IC50 of 84 nM.

In the case of `CCCC(c1ccccc1)n1ccc2cc(/C(C)=C/C(=O)Nc3ccccc3OCCCC(=O)O)ccc21` (stereo unspecified), the IC50 was 9.1 nM. The same measure, in the same setting: the figure for `C/C(=C\C(=O)Nc1ccccc1OCCCC(=O)O)c1ccc2c(ccn2C(c2ccccc2C)c2ccccc2C)c1` is 19 nM; for `CCCCC(CC)n1ccc2cc(/C(C)=C/C(=O)Nc3ccccc3OCCCC(=O)O)ccc21` (stereo unspecified) it is 7.1 nM. `C/C(=C\C(=O)Nc1ccccc1OCCCC(=O)O)c1ccc2c(ccn2Cc2ccc(F)cc2)c1` showed an IC50 of 97 nM. Still for that read-out and setting: the figure for `COc1ccc(C(c2ccccc2)n2ccc3cc(/C(C)=C/C(=O)Nc4ccccc4OCCCC(=O)O)ccc32)cc1` (stereo unspecified) is 8.8 nM; for `CCCCCCCn1ccc2cc(/C(C)=C/C(=O)Nc3ccccc3OCCCC(=O)O)ccc21` it is 120 nM; for `C/C(=C\C(=O)Nc1ccccc1OCCCC(=O)O)c1ccc2c(ccn2CC(C)C)c1` it is 160 nM. The same measure, in the same setting: the figure for `C/C(=C\C(=O)Nc1ccccc1OCCCC(=O)O)c1ccc2c(ccn2Cc2ccc(C(F)(F)F)cc2)c1` is 300 nM. For the compound `CC(C)=CCn1ccc2cc(/C(C)=C/C(=O)Nc3ccccc3OCCCC(=O)O)ccc21`, the IC50 stood at 120 nM. Still for that read-out and setting: in the case of `C/C(=C\C(=O)Nc1ccccc1OCCCC(=O)O)c1ccc2c(ccn2C(c2ccccc2)c2ccc(C(F)(F)F)cc2)c1` (stereo unspecified) it was 8.1 nM.

`C/C(=C\C(=O)Nc1ccccc1OCCCC(=O)O)c1ccc2c(ccn2Cc2ccc(C)cc2)c1`: the IC50 stood at 88 nM. Same read-out and setting: the figure for `C/C(=C\C(=O)Nc1ccccc1OCCCC(=O)O)c1ccc2c(ccn2C)c1` is 780 nM.

As for `C/C(=C\C(=O)Nc1ccccc1OCCCC(=O)O)c1ccc2c(ccn2C(c2ccccc2)c2cccnc2)c1` (stereo unspecified), the IC50 was found to be 47 nM.

In the case of `C/C(=C\C(=O)Nc1ccccc1OCCCC(=O)O)c1ccc2c(ccn2C(c2ccccc2)C(C)C)c1` (stereo unspecified), the IC50 is reported as 25 nM. Same read-out and setting: the figure for `CCCC(C(C)C)n1ccc2cc(/C(C)=C/C(=O)Nc3ccccc3OCCCC(=O)O)ccc21` (stereo unspecified) is 7.2 nM. On the same count and under the same terms, the figure for `C/C(=C\C(=O)Nc1ccccc1OCCCC(=O)O)c1ccc2c(ccn2Cc2ccccc2C)c1` is 69 nM. On the same count and under the same terms, in the case of `C/C(=C\C(=O)Nc1ccccc1OCCCC(=O)O)c1ccc2c(ccn2C(C(C)C)C(C)C)c1` it was 14 nM.

In general, inhibition refers to the percentage by which the read-out fell short of the control. As usually defined, the IC50 is the midpoint of a concentration-inhibition curve.

The record behind these values is ChEMBL document CHEMBL1128485, “(E)-4-(2-[[3-(indol-5-yl)-1-oxo-2-butenyl]amino]phenoxy)butyric acid derivatives: a new class of steroid 5 alpha-reductase inhibitors in the rat prostate. 1” (J Med Chem, 1995).
